In ChEMBL document CHEMBL4049421, “Design, Synthesis, and Pharmacological Characterization of N-(4-(2 (6,7-Dimethoxy-3,4-dihydroisoquinolin-2(1H)yl)ethyl)phenyl)quinazolin-4-amine Derivatives: Novel Inhibitors Reversing P-Glycoprotein-Mediated Multidrug Resistance” (J Med Chem, 2017):
Calls of active or inactive are those of the source. The rule behind the calls is not given here.

Key:
[1] = Inhibition of CYP3A4 in rat liver microsomes assessed as decrease in 6beta-OH testosterone levels using testosterone as substrate by HPLC analysis; format: ADME
In short: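 Rat liver microsomes were isolated by differential centrifugation, with protein measured by Bradford assay. They were incubated with testosterone, without or with inhibitor at 2.5, 5.0, 10.0, 20.0 and 40.0 μM; ketoconazole was the reference inhibitor. 6β-OH testosterone was quantified by C18 reverse-phase HPLC (water/acetonitrile gradient, 35 °C, 1.0 mL/min, UV 254 nm). Mean ± SD, three independent experiments.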

[2] = Cytotoxicity against human K562 cells assessed as cell viability at 1.0 uM after 48 hrs by MTT assay (reference value: >99%); format: cell-based; conditions: read-out: Activity
[3] = Cytotoxicity against human K562/A02 cells assessed as cell viability at 1.0 uM after 48 hrs by MTT assay (reference value: >99%); format: cell-based; conditions: read-out: Activity
Homo sapiens [4] = species on record: Homo sapiens; assay: Inhibition of P-gp in human K562/A02 cells assessed as potentiation of doxorubicin-induced cytotoxicity by measuring fold reduction in doxorubicin IC50 at 1.0 uM after 48 hrs by MTT assay relative to doxorubicin alone; format: cell-based
In short: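 K562/A02 cells (1×10^4 cells per well) were exposed to a DOX concentration series, alone or with modulator at 1.0 μM, for 48 h. Viability was read by MTT at 490 nm. Reversal fold = DOX IC50 without inhibitor / DOX IC50 with inhibitor, mean ± SD of three tests.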

[5] = Cytotoxicity against human K562/A02 cells assessed as cell viability at 5.0 uM after 48 hrs by MTT assay (reference value: >99%); format: cell-based; conditions: read-out: Activity
Rattus norvegicus = assay: Effect on plasma concentration of doxorubicin in Sprague-Dawley rat at 5 mg/kg, iv co-administered with doxorubicin measured after 8 hrs by LC-MS/MS analysis; format: ADME, organism-based; conditions: in vivo
In short: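 Male SD rats received DOX 10 mg/kg i.v. alone or with modulator 5 mg/kg i.v. Orbital blood was taken at 5 min to 8 h. Plasma DOX was measured by LC-MS/MS with DNR (0.5 μg/mL) as internal standard. Mean ± SD, n = 3.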

Homo sapiens [6] = species on record: Homo sapiens; conditions: 5 uM
Homo sapiens [7] = species on record: Homo sapiens; conditions: 5 uM; remark: listed apart in the source
Homo sapiens [8] = species on record: Homo sapiens; conditions: 5.0 uM
in vitro = conditions: human, K562 cells
K562 [9] = assay: Cytotoxicity against human K562 cells assessed as reduction in cell viability after 48 hrs by MTT assay; format: functional, cell-based; conditions: K562, 48 h
In short: (§1)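 MTT assay on HUVEC, K562 or K562/A02 cells seeded at 1×10^4 cells per well, using serial compound concentrations. Formazan was dissolved in DMSO and read at 490 nm. IC50 was obtained from log dose–response curves, mean ± SD of three independent tests.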

K562/A02 [10] = assay: Cytotoxicity against human K562/A02 cells assessed as reduction in cell viability after 48 hrs by MTT assay; format: functional, cell-based; conditions: K562/A02, 48 h; in short: as §1
HUVEC = assay: Cytotoxicity against HUVEC assessed as reduction in cell viability after 48 hrs by MTT assay; format: cell-based; conditions: Homo sapiens; in short: as §1
[11] = Selective ratio of IC50 for human K562/A02 cells to IC50 for human K562 cells; format: functional
K562 [12] = assay: Antiproliferative activity against human K562 cells assessed as cell viability at 5.0 uM after 48 hrs by MTT assay (reference value: >99%); format: functional; conditions: K562, 48 h, read-out: Activity
K562/A02 [13] = assay: Antiproliferative activity against human K562/A02 cells assessed as cell viability at 5.0 uM after 48 hrs by MTT assay (reference value: >99%); format: functional; conditions: K562/A02, 48 h, read-out: Activity
[14] = Elimination half life in Sprague-Dawley rat at 10 mg/kg, iv by LC-MS/MS analysis; format: ADME, organism-based; conditions: in vivo, read-out: beta t1/2 (converted)
Homo sapiens [15] = species on record: Homo sapiens; assay: Inhibition of P-gp in human K562/A02 cells assessed as accumulation of doxorubicin at 0.1 uM to 5.0 uM after 150 mins by fluorescence spectrophotometric analysis; format: cell-based
In short: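 K562/A02 cells (4×10^5) were incubated 150 min at 37 °C with 20.0 μM DOX plus modulator at various concentrations, with 0.1% DMSO as negative control. Cells were washed with cold PBS and lysed in HCl/Triton X-100/isopropanol. DOX fluorescence was read at ex 460 / em 587 nm. Mean ± SD, n = 3.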

Homo sapiens [16] = species on record: Homo sapiens; assay: Inhibition of P-gp mediated efflux in human K562/A02 cells assessed as intracellular Rh123 accumulation at 1.0 uM measure up to 90 mins by flow cytometric analysis; format: cell-based
In short: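 K562/A02 cells were loaded with 5 μM Rh123 for 90 min at 37 °C and washed three times. They were then incubated with or without modulator at 37 °C for 5, 10, 25, 30, 60 and 90 min. Retained Rh123 MFI per 10000 cells was measured by flow cytometry. 0.1% DMSO negative control, n = 3.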

Homo sapiens [17] = species on record: Homo sapiens; assay: Inhibition of ATPase activity in human P-gp membrane fraction at 0.5 uM in presence of ATP after 1 hr by luciferase […]; format: cell membranes
In short: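 Human P-gp membrane fraction (~25 μg) was incubated with compound at 0.5, 5.0 or 50.0 μM in 0.5% DMSO, with a 100 μM sodium vanadate reference. Reaction was started with 5.0 mM MgATP, 1 h at 37 °C. Remaining ATP was read by luciferase luminescence after 20 min at room temperature, relative to vanadate. n = 3.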

Structure (SMILES)	viability at 48 h, 1 µM [2]	viability at 48 h, 1 µM [3]	fold change (FC) (Homo sapiens [4])	other results
CC(=O)N1CCN(c2ccc(OCC3COC(Cn4ccnc4)(c4ccc(Cl)cc4Cl)O3)cc2)CC1 (configuration not stated) [KETOCONAZOLE]				inhibition (INH) [1]: Dose-dependent effect
COc1cccc(-c2nc(Nc3ccc(CCN4CCc5cc(OC)c(OC)cc5C4)cc3)c3ccccc3n2)c1	> 99%	> 99%	14.6	
COc1cc2c(cc1OC)CN(CCc1ccc(Nc3nc(-c4cccc([N+](=O)[O-])c4)nc4ccccc34)cc1)CC2	> 99%	> 99%	13.4	
COc1cc2c(cc1OC)CN(CCc1ccc(Nc3nc(-c4ccccc4OC)nc4ccccc34)cc1)CC2	> 99%	> 99%	10.9	
COc1cc2c(cc1OC)CN(CCc1ccc(Nc3nc(-c4ccc(Cl)cc4)nc4ccccc34)cc1)CC2	> 99%	> 99%	6	
COc1cc2c(cc1OC)CN(CCc1ccc(Nc3nc(-c4ccc(F)cc4)nc4ccccc34)cc1)CC2	> 99%	> 99%	3.3	
COc1cc2c(cc1OC)CN(CCc1ccc(Nc3nc(-c4cccc(C)c4)nc4ccccc34)cc1)CC2	92.9%	92.1%	8.9	
COc1ccc(CCN(C)CCCC(C#N)(c2ccc(OC)c(OC)c2)C(C)C)cc1OC (configuration not stated)				viability at 48 h, 5 µM [5]: 88.3%; Activity (Rattus norvegicus): Toxic; inhibition (Homo sapiens [6]): inactive; inhibition (Homo sapiens [7]): Active; inhibition (Homo sapiens [8]): Active; viability at 48 h, 5 µM (in vitro): > 99%
COc1cc2c(cc1OC)CN(CCc1ccc(Nc3nc(-c4cccnc4)nc4ccccc34)cc1)CC2	> 99%	97.9%	5.9	
COc1cc2c(cc1OC)CN(CCc1ccc(Nc3nc(-c4ccc5c(c4)OCO5)nc4ccccc34)cc1)CC2	91.4%	89.2%	15.5	
COc1ccc(-c2nc(Nc3ccc(CCN4CCc5cc(OC)c(OC)cc5C4)cc3)c3ccccc3n2)cc1	> 99%	85.2%	7.9	
COc1cccc2c1C(=O)c1c(O)c3c(c(O)c1C2=O)C[C@@](O)(C(=O)CO)C[C@@H]3O[C@H]1C[C@H](N)[C@H](O)[C@H](C)O1 [DOXORUBICIN]				IC50 (K562 [9]): 0.62 µM; IC50 (K562/A02 [10]): 89.8 µM; IC50 (HUVEC): 8.65 µM; Ratio IC50 [11]: 144.8; viability at 5 µM (K562 [12]): 8.8%; viability at 5 µM (K562/A02 [13]): 96.4%; half-life [14]: 1.6 h
COc1ccc(C(=O)Nc2ccccc2C(=O)Nc2ccc(CCN3CCc4cc(OC)c(OC)cc4C3)cc2)cc1OC	97.5%	> 99%	18.6	inhibition (Homo sapiens [15]): Active; inhibition (Homo sapiens [16]): Active; inhibition (Homo sapiens [17]): Active; Activity (Rattus norvegicus): Non-Toxic
COc1cc2c(cc1OC)CN(CCc1ccc(Nc3nc(-c4ccccc4)nc4cc(OC)c(OC)cc34)cc1)CC2	> 99%	97.3%	10.1	
COc1cc2c(cc1OC)CN(CCc1ccc(Nc3nc(-c4ccc([N+](=O)[O-])cc4)nc4ccccc34)cc1)CC2	94.7%	> 99%	3	
COc1ccc(-c2nc(Nc3ccc(CCN4CCc5cc(OC)c(OC)cc5C4)cc3)c3ccccc3n2)cc1OC	95.1%	> 99%	17.2	
COc1cc2c(cc1OC)CN(CCc1ccc(Nc3nc(-c4ccc5ccccc5n4)nc4ccccc34)cc1)CC2	> 99%	92.1%	2.6	
COc1cc2c(cc1OC)CN(CCc1ccc(Nc3nc(-c4ccccc4)nc4cc(Cl)ccc34)cc1)CC2	> 99%	95.3%	8.2	
COc1cc2c(cc1OC)CN(CCc1ccc(Nc3nc(-c4ccc(C(C)(C)C)cc4)nc4ccccc34)cc1)CC2	> 99%	91.3%	1.9	
COc1cc2c(cc1OC)CN(CCc1ccc(Nc3nc(-c4ccc(C)cc4)nc4ccccc34)cc1)CC2	93.4%	94.2%	7.5	
COc1cc2c(cc1OC)CN(CCc1ccc(Nc3nc(-c4ccccc4)nc4ccccc34)cc1)CC2	98.7%	> 99%	7.7	
